Rows were chosen to be rich in hits. Some 0.85% of all compounds tested hit in one or more screens of this group.
OXTR potentiate – human OXTR potentiators, primary screen, fluorescence, CHO-OTR cells, Fluo-8 calcium | Oxytocin receptor (Homo sapiens), P30559 | Fluo-8 calcium fluorescence, potentiator mode; 0% = oxytocin EC15, 100% = EC100 | activation, % at 3 µM | 320,000 compounds, 0.061% hits | AID 2445, 2010;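 active = activation above that plate's cutoff, the mean activation of tested compounds plus 3 SD, cut at about 6.6% in these data, passing the limit was not always enough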;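 also: 100% uses oxytocin at 75 nM as the full agonist control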
Target sequence (P30559 whole entry, looked up): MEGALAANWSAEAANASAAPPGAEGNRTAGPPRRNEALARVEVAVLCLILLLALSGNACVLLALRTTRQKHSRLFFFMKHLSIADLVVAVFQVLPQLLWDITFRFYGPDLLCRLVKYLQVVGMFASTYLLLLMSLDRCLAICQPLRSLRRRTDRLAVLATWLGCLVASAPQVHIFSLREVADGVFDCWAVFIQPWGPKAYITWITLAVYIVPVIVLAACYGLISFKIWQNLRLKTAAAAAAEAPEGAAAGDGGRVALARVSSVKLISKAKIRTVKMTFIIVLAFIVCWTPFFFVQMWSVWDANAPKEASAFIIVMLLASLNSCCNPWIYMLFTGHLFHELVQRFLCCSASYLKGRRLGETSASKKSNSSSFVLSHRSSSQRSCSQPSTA
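Replication – single well per compound, singlicate · Assay system – CHO cell line stably expressing human OTR · Timing – 6 min pre-incubation, 100 s read · Measure – normalized max/min fluorescence ratio, % activation · Doses – 3.0 µM, one dose · Detection – Fluo-8 calcium dye fluorescence · Probe or stimulus – oxytocin near EC15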
TRPML3 ag – human TRPML3 channel agonists, primary screen, cell-based, HEK293 TRPML3-YFP, Fluo-8 calcium fluorescence, 3 µM | 220,000 compounds, 0.29% hits | activation, % at 3 µM | 100% = the carbachol control signal | AID 1448, 2008 | Mucolipin-3 (Homo sapiens), Q8TDD5;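 active = activation above its plate's cutoff, the mean activation of the plate's test wells plus 3 SD, cut at about 12% in these data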;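 also: 0% = DMSO only wells and 100% = carbachol wells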
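Test system: TRPML3-YFP stable HEK293 cells. Doses: single point at 3 µM. Incubation: dye loading 1 h 37 °C then 30 min ambient, 125 s read. Signal: Fluo-8 calcium dye fluorescence, ex 470-495, em 515-575 nm. Measure: percent activation from peak-to-basal fluorescence ratio, scaled between DMSO and carbachol.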
V1aR counter – agonists of human V1a receptor, primary screen, counter-screen for OXTR agonist project, fluorescence, CHO-V1R cells. Fluo-8 calcium fluorescence, agonist mode; 0% DMSO, 100% 3 nM vasopressin. activation, % at 3 µM. AID 2797, 2010. Vasopressin V1a receptor (Homo sapiens), P37288. 320,000 compounds, 0.25% hits;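 active = activation above the mean activation of all tested compounds plus 3 SD, per screening run, cut at about 20% in these data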;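 also: signal is peak over basal fluorescence ratio across a 100 second FLIPR read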
OXTR ag – human OXTR agonists, primary screen, fluorescence, CHO-OTR cells, Fluo-8 calcium | activation, % at 3 µM | AID 2435, 2010 | 320,000 compounds, 0.32% hits | Fluo-8 calcium fluorescence; normalized: DMSO 0%, oxytocin 100%;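 active = activation above the mean of all tested compounds plus 3 SD, cutoff set per screening run, cut at about 20% in these data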;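 also: peak over basal fluorescence ratio from a 100 s FLIPR kinetic read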
zfTRPN1 agonist – zebrafish TRPN1 channel agonists, primary screen, cell-based, HEK293, calcium fluorescence | transient receptor potential cation channel N1 (TRPN1/NompC), Danio rerio | 220,000 compounds, 0.18% hits | AID 1424, 2008 | HEK293 zebrafish TRPN1-YFP, Fluo-8 calcium fluorescence; 100% = response to 87 µM carbachol | activation, % at 3 µM;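 active = activation above its plate's cutoff, the mean activation of test wells on that plate plus 3 SD, cut at about 19% in these data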;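 also: 0% = DMSO alone and 100% = 87 µM carbachol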
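Assay system: Zebrafish TRPN1-YFP in HEK293 cells | Incubation: Dye loading 1 h at 37 °C, then 30 min room temperature | Measured by: Kinetic Fluo-8 fluorescence, ex 470-495, em 515-575 nm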
CRFBP-R2 agonist – agonists of CRF-BP/CRF-R2 complex, primary screen, cell-based, HEK293, calcium dye fluorescence, uHTS; CRF-binding protein / CRF receptor 2 complex (human); calcium dye fluorescence (FLIPR); percent of saturating CRF peptide response; activation, % at 13.2 µM; 350,000 compounds, 0.46% hits; AID 588473, 2011;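 active = activation of at least 50%, plus an integration ratio under a set limit after plate pattern correction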;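 also: plate controls were neutral control wells without compound for no effect and CRF at EC100 for full effect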
V1aR agonist cf – V1a receptor agonists, calcium signal, confirmation, Fluo-8 calcium fluorescence, CHO-V1R cells; AID 434964, 2010; agonist; shares compounds with V1aR counter; activation, % at 3 µM; 180 compounds, 20% hits;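 active = average activation exceeds primary screen hit cutoff, cut at about 21% in these data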;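 also: peak over basal fluorescence ratio during a 100 s FLIPR read; 0% = DMSO only wells and 100% = 3 nM vasopressin wells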
OXTR ag counter – human OXTR agonists, counter-screen for V1R agonist project, fluorescence, CHO-OTR cells, triplicate; shares compounds with V1aR counter; Fluo-8 calcium fluorescence; activation, % at 3 µM; 180 compounds, 10% hits; AID 434969, 2010;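 active = mean activation over three repeats above the cutoff from the earlier oxytocin receptor agonist screen, cut at about 20% in these data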;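 also: peak over minimum fluorescence ratio within a 100 second FLIPR read; 0% = DMSO only wells and 100% = oxytocin high control wells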
The depositor's hits bear a star; . = no result given.

SMILES	OXTR potentiate	TRPML3 ag	V1aR counter	OXTR ag	zfTRPN1 agonist	CRFBP-R2 agonist	V1aR agonist cf	OXTR ag counter
CC(O)C(NC(=O)OCc1ccccc1)C(=O)OCc1ccccc1 (configuration not stated)	-3.6	.	0.4	-1.1	.	0.5	.	.
Cc1ccc(S(=O)(=O)N2CCC(C(=O)NCCN3CCOCC3)CC2)cc1	.	.	.	.	.	0.5	.	.
COc1ccc(-c2sc(C(=O)c3ccc(Cl)cc3Cl)cc2CC(=O)O)cc1	-15.0	.	0.7	-1.4	.	1.1	.	.
CCOC(=O)c1c(NC(=O)CC)sc2c1CCN(Cc1ccccc1)C2	-4.6	.	21.6*	4.1	.	34.3	2.7	7.6
COc1ccc(C(C(=O)NC2CCCC2)N(CC2CCCO2)C(=O)Cc2cccs2)cc1OC (configuration not stated)	0.2	0.4	1.1	-0.7	-1.0	-0.2	.	.
Nc1nonc1-n1nnc(C(=O)N/N=C/c2cccnc2)c1CSc1ccc(Cl)cc1	-7.7	.	20.9*	15.0	.	0.9	3.1	4.8
N#Cc1cccc(NC(=O)COC(=O)c2ccc[n+]([O-])c2)c1	-3.5	.	1.2	1.4	.	0.6	.	.
CNc1ncnc2c1cnn2C1CCCCO1 (configuration not stated)	.	.	.	.	.	7.6	.	.
CCCOc1ccc(-c2c(C(=O)N/N=C/c3ccncc3)nnn2-c2nonc2N)cc1	-13.1	.	21.3*	8.7	.	0.1	-0.4	-0.5
Cc1ccc(S(=O)(=O)Nc2ccc(C(=O)N3CCCC3)cc2)cc1	-3.9	.	1.0	-0.4	.	-0.7	.	.
COc1cccc(-c2c(C(=O)N/N=C/c3ccsc3)nnn2-c2nonc2N)c1	-7.6	.	25.1*	8.1	.	19.3	17.2	4.9
COc1ccc(/C=C/CN2CCC(CO)(Cc3ccccc3Cl)CC2)cc1	-24.9	0.3	28.1*	13.5	2.4	-0.8	2.9	8.9
O=C(NCC(=O)N1CCN(S(=O)(=O)c2ccccc2F)CC1)c1ccc2c(c1)OCO2	-3.8	.	0.4	-0.6	.	-2.8	.	.
O=C1C=C(c2ccc(Cl)c(C(F)(F)F)c2)C[C@@H](c2ccc(Cl)cc2)C1	-6.8	.	0.9	0.6	.	1.0	.	.
CCOC(=O)N1CCN(C(=O)CSc2nc(=O)n3ccccc3n2)CC1	-2.5	.	-1.0	0.7	.	-0.6	.	.
COc1ccc(NC(=O)CSc2nc3nc(C)cc(C)c3c(=O)[nH]2)cc1	6.2	.	23.4*	-1.3	.	0.2	0.2	-0.9
N#CCCN(CCC#N)C(=O)C1c2ccccc2Oc2ccccc21	-5.5	.	26.2*	12.2	.	-0.7	0.9	0.7
CCN1C(=S)SC(=O)C1=C1C=C(C)N(Cc2ccco2)C(C)=C1	-24.8	6.3	24.3*	19.2	8.5	47.1	22.8*	17.6
C#CCOCCOCCOCCNc1nc(N2CCN(C(=O)CCCCCCCCCCNC(=O)[C@H]([C@@H](C)CC)n3cc(CCCCCN)nn3)CC2)nc(N2CCN(C(=O)CCCCCCCCCCNC(=O)[C@H](CCCCN)n3cc(CCCC(=O)O)nn3)CC2)n1	-7.3	.	20.3*	8.7	.	24.6	2.2	0.8
CCCCCC(O)(c1ccc(OC)cc1)C(CN1CCOCC1)c1ccccc1 (configuration not stated)	-1.7	.	23.9*	-1.7	.	-1.3	-0.4	-0.7
COc1ccc(C2C(C#N)=C(N)Oc3cc(O)ccc32)cc1OC (configuration not stated)	-5.6	0.6	1.8	4.2	1.7	2.7	.	.
Oc1ccc(Cl)cc1C=Nc1ccc2c3c(cccc13)CC2	-7.3	4.6	50.9*	12.8	8.2	11.6	-0.3	-1.1
COC(=O)c1cc(CNC(=O)c2ccc(S(=O)(=O)N(C)c3ccccc3)cc2)ccc1OC	-7.2	.	23.6*	5.4	.	1.3	1.3	0.0
NC(=O)c1ccccc1NC(=O)C(c1ccccc1)c1ccccc1	-9.0	.	-0.5	0.0	.	0.7	.	.
O=C(Nc1ccc(N2CCOCC2)cc1)Nc1ccc(Cl)c(Cl)c1	-8.5	2.9	20.6*	17.3	2.1	4.0	10.7	10.4
SMILES	OXTR potentiate	TRPML3 ag	V1aR counter	OXTR ag	zfTRPN1 agonist	CRFBP-R2 agonist	V1aR agonist cf	OXTR ag counter
O=C(Cn1cc([N+](=O)[O-])ccc1=O)NCc1ccc(Cl)cc1Cl	-4.2	.	4.2	0.0	.	-0.3	.	.
CCSc1ccc2c(c1)N(CCCN1CCN(C)CC1)c1ccccc1S2	-5.3	.	2.6	8.9	.	-0.1	.	.
Cc1ccc(-c2ccc(=O)n(Cc3ccc(F)cc3)n2)cc1	-15.6	.	21.7*	4.6	.	-4.5	2.2	-0.7
C#CCOCCOCCOCCNc1nc(N2CCN(C(=O)CCCCCCCCCCNC(=O)[C@H](CCCCN)n3cc(CCCC(=O)O)nn3)CC2)nc(N2CCN(C(=O)CCCCCCCCCCNC(=O)[C@@H]([C@H](C)O)n3cc(C)nn3)CC2)n1	-3.4	.	20.9*	7.5	.	5.7	5.1	1.7
Cc1nn(C(C)C(=O)Nc2ccccc2Cl)c(=O)c2nn(-c3ccccc3)c(C)c12 (configuration not stated)	-0.1	.	0.7	-0.7	.	0.1	.	.
N#Cc1ccc(COC(=O)c2cnc(Cl)c(Cl)c2)cc1	-6.8	.	2.3	-0.5	.	-1.0	.	.
CCOC(=O)c1ccc2c(c1)N(C)C(=O)c1ccccc1S2	-6.0	.	-1.3	-2.6	.	-6.1	.	.
O=C(c1ccccc1NS(=O)(=O)c1ccc(F)cc1)N1CCc2ccccc21	-5.0	0.5	24.1*	-1.5	-0.5	-2.2	4.3	-0.4
COc1cc(/C=C2\SC(=O)N(CC(=O)Nc3ccccc3F)C2=O)cc(Cl)c1O	-15.3	.	21.6*	17.3	.	169.2*	66.6*	59.5*
Cc1cccc(NC(=O)C2(c3ccccc3)CCOCC2)c1	-4.9	0.6	-1.1	-1.7	-0.5	-0.2	.	.

Screening results as filed in PubChem BioAssay.
